Activity calls are given as the source filed them. The calls are words filed in the database; no cut-off is given here.
Tests used:
[1] = target: Focal adhesion kinase 1 (Homo sapiens) (UniProt Q05397); experiment: Activity of human FAK kinase at 1 uM
[2] = target: Serine/threonine-protein kinase BRSK2 (Homo sapiens) (UniProt Q8IWQ3); experiment: Activity of human BrSK2 kinase at 1 uM
[3] = target: Ephrin type-A receptor 7 (Homo sapiens) (UniProt Q15375); experiment: Activity of human EphA7 kinase at 1 uM
Outline: (§1)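 Single-point kinase profiling: each kinase in a 226-kinase panel tested with compound at 1 μM and ATP at 10 μM in every assay, run by an external screening service.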

[4] = target: Serine/threonine-protein kinase MRCK alpha (Homo sapiens) (UniProt Q5VT25); experiment: Activity of human MRCKalpha kinase at 1 uM
[5] = target: cGMP-dependent protein kinase 1 (Homo sapiens) (UniProt Q13976); experiment: Activity of human PKG1-beta kinase at 1 uM; outline: as §1
[6] = target: Ephrin type-A receptor 3 (Homo sapiens) (UniProt P29320); experiment: Activity of human EphA3 kinase at 1 uM
[7] = target: Tyrosine-protein kinase Yes (Homo sapiens) (UniProt P07947); experiment: Activity of human Yes kinase at 1 uM
Outline: (§2)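 Single-concentration screen across a 226-kinase panel run by an outside provider; test compound at 1 μM with 10 μM ATP in every assay. Other conditions not detailed.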

[8] = tested on: PC-3; experiment: Induction of apoptosis in human PC3 cells assessed as PARP cleavage at 1 uM after 48 hrs by Western blot method; format: functional, cell-based
[9] = target: Tyrosine-protein kinase ABL2 (Mus musculus) (UniProt Q4JIM5); experiment: Activity of mouse Arg kinase at 1 uM; outline: as §2
[10] = tested on: PC-3; experiment: Antitumor activity against human PC3 cells xenografted into athymic nude NCR nu/nu mouse at 10 mg/kg, po BID after 21 days relative to control; format: functional
Outline: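 Oral dosing for 21 days in 10% hydroxypropyl-β-cyclodextrin/5% sodium bicarbonate. Caliper volumes, L × W2 × 0.5. TGI = (Δcontrol − Δtreated average volume) × 100/Δcontrol.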

[11] = target: Serine/threonine-protein kinase N2 (Homo sapiens) (UniProt Q16513); experiment: Activity of human PRK2 kinase at 1 uM
Outline: (§3)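 Single-point screen in a 226-kinase panel run by an outside service. Test compound at 1 μM with ATP at 10 μM in every assay. Other assay conditions are not given.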

[12] = target: Tyrosine-protein kinase Fgr (Homo sapiens) (UniProt P09769); experiment: Activity of human FGR kinase at 1 uM; outline: as §1
[13] = target: Serine/threonine-protein kinase PAK 5 (Homo sapiens) (UniProt Q9P286); experiment: Activity of human PAK5 kinase at 1 uM; outline: as §3
[14] = target: Tyrosine-protein kinase BTK (Homo sapiens) (UniProt Q06187); experiment: Activity of human BTK kinase at 1 uM
[15] = tested on: PC-3; experiment: Induction of apoptosis in human PC3 cells assessed as PARP cleavage at 0.25 uM after 24 hrs by Western blot method; format: functional, cell-based
[16] = target: Death-associated protein kinase 2 (Homo sapiens) (UniProt Q9UIK4); experiment: Activity of human DAPK2 kinase at 1 uM; outline: as §1
[17] = species: Bos taurus; experiment: Activity of bovine PKA kinase at 1 uM
[18] = target: Mitogen-activated protein kinase 10 (Homo sapiens) (UniProt P53779); experiment: Activity of human JNK3 kinase at 1 uM; outline: as §1
[19] = target: Protein kinase C beta type (Homo sapiens) (UniProt P05771); experiment: Activity of human PKC-beta-1 kinase at 1 uM; outline: as §3
[20] = tested on: SK-OV-3; experiment: Antiproliferative activity against human SKOV3 cells after 96 hrs by BrdU cell proliferation ELISA; format: functional, cell-based; details: SK-OV-3, 96 h
[21] = target: Tyrosine-protein kinase Blk (Mus musculus) (UniProt P16277); experiment: Activity of mouse Blk kinase at 1 uM; outline: as §2
[22] = tested on: Mus musculus; experiment: Toxicity in human PC3 cells xenografted into athymic nude NCR nu/nu mouse assessed as decrease in body weight at 30 mg/kg, BID after 21 days; format: organism-based, PC-3; parameters: dose 30 mg/kg; scale not given: the % may be the effect or the level left; details: in vivo, 504 h
Outline: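 Male athymic nude NCR nu/nu mice were given PC-3 cells (2 × 10^6) s.c. in the right flank. Drug in 10% hydroxypropyl-β-cyclodextrin/5% sodium bicarbonate was given orally twice daily for 21 days. Average loss of initial body weight was recorded on day 21 of treatment.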

[23] = Inhibition of PKC by radioactive flashplate assay
[24] = target: Rho-associated protein kinase 2 (Homo sapiens) (UniProt O75116); experiment: Activity of human ROCK2 kinase at 1 uM; outline: as §3
[25] = target: Calcium/calmodulin-dependent protein kinase type IV (Homo sapiens) (UniProt Q16566); experiment: Activity of human CaMK4 kinase at 1 uM
[26] = target: Casein kinase I isoform gamma-3 (Homo sapiens) (UniProt Q9Y6M4); experiment: Activity of human CK1gamma3 kinase at 1 uM; outline: as §1
[27] = target: SRSF protein kinase 2 (Homo sapiens) (UniProt P78362); experiment: Activity of human SRPK2 kinase at 1 uM; outline: as §3
[28] = target: Misshapen-like kinase 1 (Homo sapiens) (UniProt Q8N4C8); experiment: Activity of human MINK kinase at 1 uM
[29] = target: Rho-associated protein kinase 1 (Homo sapiens) (UniProt Q13464); experiment: Activity of human ROCK1 kinase at 1 uM; outline: as §3
[30] = tested on: PC-3; experiment: Induction of apoptosis in human PC3 cells assessed as PARP cleavage at 0.25 uM after 48 hrs by Western blot method; format: functional, cell-based
[31] = target: Serine/threonine-protein kinase Nek3 (Homo sapiens) (UniProt P51956); experiment: Activity of human NEK3 kinase at 1 uM; outline: as §3
[32] = tested on: PC-3; experiment: Induction of apoptosis in human PC3 cells assessed as PARP cleavage at 4 uM after 48 hrs by Western blot method; format: functional, cell-based
[33] = target: Ephrin type-B receptor 1 (Homo sapiens) (UniProt P54762); experiment: Activity of human EphB1 kinase at 1 uM; outline: as §1
[34] = target: Ephrin type-B receptor 2 (Homo sapiens) (UniProt P29323); experiment: Activity of human EphB2 kinase at 1 uM; outline: as §1
[35] = target: BDNF/NT-3 growth factors receptor (Homo sapiens) (UniProt Q16620); experiment: Activity of human TrkB kinase at 1 uM; outline: as §2
[36] = target: Cyclin-dependent kinase 2/cyclin E1 (Homo sapiens) (UniProt P24864+P24941); experiment: Activity of human CDK2/cyclin E kinase at 1 uM; format: protein-complex assay
[37] = target: Protein kinase C iota type (Homo sapiens) (UniProt P41743); experiment: Activity of human PKCiota kinase at 1 uM; outline: as §1
[38] = target: G protein-coupled receptor kinase 5 (Homo sapiens) (UniProt P34947); experiment: Activity of human GRK5 kinase at 1 uM; outline: as §1
[39] = target: Protein kinase C theta type (Homo sapiens) (UniProt Q04759); experiment: Activity of human PKCtheta kinase at 1 uM; outline: as §1
[40] = target: Activin receptor type-1B (Homo sapiens) (UniProt P36896); experiment: Activity of human ALK4 kinase at 1 uM
[41] = target: Serine/threonine-protein kinase Nek6 (Homo sapiens) (UniProt Q9HC98); experiment: Activity of human NEK6 kinase at 1 uM; outline: as §3
Sequence of Serine/threonine-protein kinase Nek6 (Homo sapiens) (Q9HC98 whole entry): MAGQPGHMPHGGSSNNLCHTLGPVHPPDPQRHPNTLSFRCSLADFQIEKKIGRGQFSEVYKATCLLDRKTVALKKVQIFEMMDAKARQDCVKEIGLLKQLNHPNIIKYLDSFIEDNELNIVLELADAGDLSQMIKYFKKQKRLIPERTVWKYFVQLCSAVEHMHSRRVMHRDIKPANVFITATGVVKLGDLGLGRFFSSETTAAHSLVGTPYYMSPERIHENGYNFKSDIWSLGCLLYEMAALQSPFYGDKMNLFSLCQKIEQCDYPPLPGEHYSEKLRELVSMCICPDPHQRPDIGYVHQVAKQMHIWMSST

Sequence of cGMP-dependent protein kinase 1 (Homo sapiens) (Q13976 whole entry): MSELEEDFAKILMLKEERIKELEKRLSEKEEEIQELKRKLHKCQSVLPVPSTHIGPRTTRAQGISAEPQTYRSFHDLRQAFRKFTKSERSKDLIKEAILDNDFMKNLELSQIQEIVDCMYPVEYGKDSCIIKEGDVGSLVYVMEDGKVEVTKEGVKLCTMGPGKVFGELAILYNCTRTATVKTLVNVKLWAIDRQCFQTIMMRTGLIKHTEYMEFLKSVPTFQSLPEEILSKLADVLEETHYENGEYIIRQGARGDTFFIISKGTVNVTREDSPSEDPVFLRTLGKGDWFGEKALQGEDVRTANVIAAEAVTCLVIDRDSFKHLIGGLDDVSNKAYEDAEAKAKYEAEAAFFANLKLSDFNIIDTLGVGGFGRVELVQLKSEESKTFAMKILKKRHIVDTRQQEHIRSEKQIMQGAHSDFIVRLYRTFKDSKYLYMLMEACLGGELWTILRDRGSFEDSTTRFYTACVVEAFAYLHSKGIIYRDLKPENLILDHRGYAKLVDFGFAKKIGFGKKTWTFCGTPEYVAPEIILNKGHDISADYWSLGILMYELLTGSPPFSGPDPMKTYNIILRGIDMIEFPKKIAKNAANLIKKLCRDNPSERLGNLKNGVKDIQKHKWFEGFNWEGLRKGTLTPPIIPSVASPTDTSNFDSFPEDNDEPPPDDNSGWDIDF
Sequence of Protein kinase C iota type (Homo sapiens) (P41743 whole entry): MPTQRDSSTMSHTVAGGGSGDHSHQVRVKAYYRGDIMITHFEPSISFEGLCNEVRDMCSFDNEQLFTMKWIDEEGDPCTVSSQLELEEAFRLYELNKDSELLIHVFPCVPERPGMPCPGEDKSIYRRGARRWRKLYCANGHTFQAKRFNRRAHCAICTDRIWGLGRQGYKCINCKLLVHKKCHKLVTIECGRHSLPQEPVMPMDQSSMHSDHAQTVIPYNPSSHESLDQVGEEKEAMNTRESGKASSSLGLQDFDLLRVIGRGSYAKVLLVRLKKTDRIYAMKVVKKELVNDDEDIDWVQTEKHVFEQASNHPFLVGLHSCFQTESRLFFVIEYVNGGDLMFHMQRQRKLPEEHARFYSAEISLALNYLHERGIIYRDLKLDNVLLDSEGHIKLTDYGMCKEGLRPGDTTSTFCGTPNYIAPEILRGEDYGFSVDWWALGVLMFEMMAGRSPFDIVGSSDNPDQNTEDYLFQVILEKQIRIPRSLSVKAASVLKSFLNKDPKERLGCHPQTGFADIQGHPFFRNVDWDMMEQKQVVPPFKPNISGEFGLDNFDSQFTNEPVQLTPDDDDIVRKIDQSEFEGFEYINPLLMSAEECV
Sequence of Serine/threonine-protein kinase MRCK alpha (Homo sapiens) (Q5VT25 whole entry): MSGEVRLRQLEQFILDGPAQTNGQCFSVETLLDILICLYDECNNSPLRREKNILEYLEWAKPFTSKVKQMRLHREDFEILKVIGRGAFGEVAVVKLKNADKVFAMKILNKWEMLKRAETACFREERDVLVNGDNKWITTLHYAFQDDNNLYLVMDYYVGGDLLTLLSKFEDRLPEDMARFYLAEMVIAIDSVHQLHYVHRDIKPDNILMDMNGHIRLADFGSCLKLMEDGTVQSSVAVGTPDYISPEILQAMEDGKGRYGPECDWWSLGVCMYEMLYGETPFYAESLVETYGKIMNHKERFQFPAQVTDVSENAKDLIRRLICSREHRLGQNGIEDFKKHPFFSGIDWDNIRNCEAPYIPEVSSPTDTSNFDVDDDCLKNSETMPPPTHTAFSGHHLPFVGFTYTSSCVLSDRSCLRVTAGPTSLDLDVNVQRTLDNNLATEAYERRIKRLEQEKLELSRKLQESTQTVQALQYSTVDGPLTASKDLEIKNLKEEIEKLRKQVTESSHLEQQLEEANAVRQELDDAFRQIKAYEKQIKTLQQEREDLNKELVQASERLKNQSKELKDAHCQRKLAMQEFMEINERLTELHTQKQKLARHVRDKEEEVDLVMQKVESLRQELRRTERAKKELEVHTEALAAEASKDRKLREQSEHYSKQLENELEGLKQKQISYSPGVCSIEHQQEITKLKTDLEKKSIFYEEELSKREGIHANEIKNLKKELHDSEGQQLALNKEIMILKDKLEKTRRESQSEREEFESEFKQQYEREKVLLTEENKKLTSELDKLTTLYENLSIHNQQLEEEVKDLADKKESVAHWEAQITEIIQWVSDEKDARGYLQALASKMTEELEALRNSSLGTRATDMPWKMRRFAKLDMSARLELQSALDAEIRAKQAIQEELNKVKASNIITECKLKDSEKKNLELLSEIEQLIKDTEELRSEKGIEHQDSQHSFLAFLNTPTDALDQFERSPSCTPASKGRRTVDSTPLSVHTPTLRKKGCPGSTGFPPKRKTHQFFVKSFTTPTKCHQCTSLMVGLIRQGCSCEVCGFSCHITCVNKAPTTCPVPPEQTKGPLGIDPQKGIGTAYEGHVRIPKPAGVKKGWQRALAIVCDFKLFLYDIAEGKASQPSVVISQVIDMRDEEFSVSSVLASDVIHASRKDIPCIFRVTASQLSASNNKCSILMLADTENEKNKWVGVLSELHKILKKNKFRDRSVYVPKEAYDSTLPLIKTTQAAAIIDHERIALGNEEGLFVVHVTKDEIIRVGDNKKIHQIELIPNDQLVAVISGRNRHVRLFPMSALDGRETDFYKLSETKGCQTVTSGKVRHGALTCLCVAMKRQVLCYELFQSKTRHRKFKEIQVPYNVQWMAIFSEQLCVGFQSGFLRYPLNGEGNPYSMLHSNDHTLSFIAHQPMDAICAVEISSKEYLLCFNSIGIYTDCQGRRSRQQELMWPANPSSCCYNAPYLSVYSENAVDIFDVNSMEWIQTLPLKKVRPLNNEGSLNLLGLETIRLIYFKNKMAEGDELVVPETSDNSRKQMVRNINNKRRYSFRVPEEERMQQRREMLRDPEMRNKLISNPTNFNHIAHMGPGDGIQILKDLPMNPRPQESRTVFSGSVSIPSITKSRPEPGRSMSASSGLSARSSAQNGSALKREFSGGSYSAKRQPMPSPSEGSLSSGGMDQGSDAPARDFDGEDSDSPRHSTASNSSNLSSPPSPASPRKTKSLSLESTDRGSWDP
Sequence of Mitogen-activated protein kinase 10 (Homo sapiens) (P53779 whole entry): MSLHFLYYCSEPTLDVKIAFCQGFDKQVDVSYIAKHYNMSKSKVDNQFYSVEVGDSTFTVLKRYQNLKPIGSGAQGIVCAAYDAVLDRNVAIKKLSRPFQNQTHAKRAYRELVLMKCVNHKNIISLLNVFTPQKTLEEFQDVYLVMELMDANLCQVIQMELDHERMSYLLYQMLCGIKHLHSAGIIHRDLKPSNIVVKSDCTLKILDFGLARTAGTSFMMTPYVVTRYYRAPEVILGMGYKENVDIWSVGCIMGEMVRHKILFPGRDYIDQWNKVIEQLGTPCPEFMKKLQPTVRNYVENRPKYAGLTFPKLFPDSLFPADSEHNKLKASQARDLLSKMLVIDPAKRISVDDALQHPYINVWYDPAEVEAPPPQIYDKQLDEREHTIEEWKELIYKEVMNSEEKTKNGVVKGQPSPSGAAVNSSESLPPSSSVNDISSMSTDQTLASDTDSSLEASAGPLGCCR
Sequence of Calcium/calmodulin-dependent protein kinase type IV (Homo sapiens) (Q16566 whole entry, canonical isoform): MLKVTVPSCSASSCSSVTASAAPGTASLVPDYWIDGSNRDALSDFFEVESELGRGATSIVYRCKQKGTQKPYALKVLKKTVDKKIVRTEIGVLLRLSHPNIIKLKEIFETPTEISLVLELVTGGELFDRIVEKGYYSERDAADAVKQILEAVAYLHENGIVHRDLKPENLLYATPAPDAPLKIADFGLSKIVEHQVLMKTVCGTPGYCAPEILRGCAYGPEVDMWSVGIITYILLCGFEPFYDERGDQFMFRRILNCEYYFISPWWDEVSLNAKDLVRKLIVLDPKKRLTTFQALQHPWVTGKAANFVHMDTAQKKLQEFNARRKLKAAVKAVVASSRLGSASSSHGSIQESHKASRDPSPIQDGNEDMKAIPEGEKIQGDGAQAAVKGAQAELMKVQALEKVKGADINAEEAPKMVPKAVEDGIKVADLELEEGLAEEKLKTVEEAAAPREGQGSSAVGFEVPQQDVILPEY
Sequence of Tyrosine-protein kinase Fgr (Homo sapiens) (P09769 2-529 limits assumed): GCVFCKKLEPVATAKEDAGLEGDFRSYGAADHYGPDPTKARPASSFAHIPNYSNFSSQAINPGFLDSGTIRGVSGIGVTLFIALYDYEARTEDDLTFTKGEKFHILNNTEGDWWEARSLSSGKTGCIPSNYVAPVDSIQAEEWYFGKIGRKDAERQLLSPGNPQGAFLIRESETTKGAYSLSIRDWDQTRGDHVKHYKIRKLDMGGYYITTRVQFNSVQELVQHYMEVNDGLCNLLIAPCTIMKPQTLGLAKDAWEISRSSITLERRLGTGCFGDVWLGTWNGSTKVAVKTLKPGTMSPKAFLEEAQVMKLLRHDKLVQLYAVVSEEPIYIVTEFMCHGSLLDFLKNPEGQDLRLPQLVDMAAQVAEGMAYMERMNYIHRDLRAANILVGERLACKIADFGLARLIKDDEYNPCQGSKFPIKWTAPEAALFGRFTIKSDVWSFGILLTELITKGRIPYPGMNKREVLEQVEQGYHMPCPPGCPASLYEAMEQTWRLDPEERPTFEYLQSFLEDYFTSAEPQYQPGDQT

O=C(O)c1ccc(Nc2ncc3c(n2)-c2ccc(Cl)cc2C(c2c(F)cccc2F)=NC3)cc1 [MLN-8054]
Activity [1]: 110% | Activity [2]: 99% | Activity [3]: 67% | Activity [4]: 101% | Activity [5]: 109% | Activity [6]: 88% | Activity [7]: 20% | Activity [8]: Active | Activity [9]: 63% | Activity [10]: 73% | Activity [11]: 90% | Activity [12]: 36% | Activity [13]: 100% | Activity [14]: 90% | Activity [15]: Active | Activity [16]: 103% | Activity [17]: 86% | Activity [18]: 125% | Activity [19]: 98% | IC50 [20]: 530 nM | Activity [21]: 53% | Activity [22]: 5.4% | IC50 [23]: > 100 µM | Activity [24]: 100% | Activity [25]: 104% | Activity [26]: 113% | Activity [27]: 87% | Activity [28]: 104% | Activity [29]: 120% | Activity [30]: Active | Activity [31]: 95% | Activity [32]: Active | Activity [33]: 35% | Activity [34]: 69% | Activity [35]: 112% | Activity [36]: 97% | Activity [37]: 109% | Activity [38]: 109% | Activity [39]: 112% | Activity [40]: 115% | Activity [41]: 92%

Reference: ChEMBL document CHEMBL1147076, “Antitumor activity of MLN8054, an orally active small-molecule inhibitor of Aurora A kinase” (Proc Natl Acad Sci U S A, 2007)
